The values that follow come from ChEMBL document CHEMBL1135464, “3-Aryl-2-quinolone derivatives: synthesis and characterization of in vitro and in vivo antitumor effects with emphasis on a new therapeutical target connected with cell migration” (J Med Chem, 2002).

Broadly, the IC50 is the midpoint of a concentration-inhibition curve. The low end stands for greater potency in that assay, the high end for weaker potency in that assay. One may read the MTD as the highest dose tested that stayed within the study's limit of toxicity. Low readings indicate a narrow tolerated range, high ones a wide tolerated range.

The subject of one data set is J82. Put plainly: Cytotoxicity against J82 bladder cell lines using MTT colorimetric assay. It is filed as functional, cell-based. The conditions noted are these: Homo sapiens. The procedure, abridged:
(§1)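 Human tumour lines from ATCC were grown at 37 °C in sealed dishes in MEM with 5% FCS. Cells were seeded at 40000 cells/mL in 96-well plates and left 24 h to plate. Each drug was then tested at six concentrations from 10^-5 to 10^-9 M. Growth was read by colorimetric MTT assay.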
A general note: Tetrazolium dyes change colour on reduction, which living cells bring about.

For a further data set, the system named is MCF7. Put plainly: Cytotoxicity against Breast cancer cell line MCF-7 using MTT colorimetric assay. In kind it is functional, cell-based. The settings on record: Homo sapiens. The procedure, abridged:
as §1

Data set [1] is described as follows: Evaluated in vivo for maximum tolerated dose and found to be nontoxic. In kind it is ADME, organism-based.
For a further data set, the system named is T-24. The data set can be described thus: Cytotoxicity against T24 bladder cell lines using MTT colorimetric assay. It is filed as functional, cell-based. The settings on record: Homo sapiens. The procedure, abridged:
as §1

Another data set concerns PC-3. The data set can be described thus: Cytotoxicity against prostate cell line PC-3 using MTT colorimetric assay. The settings on record: Homo sapiens. In kind it is functional, cell-based. The procedure, abridged: as §1
The test system of a further data set is U-87 MG. The data set can be described thus: Cytotoxicity against U-87 MG glioblastomas using MTT colorimetric assay. In kind it is functional, cell-based, U-87MG ATCC. The settings on record: Homo sapiens. The procedure, abridged:
as §1

The subject of a further data set is U373 MG. Put plainly: Cytotoxicity against U-373 MG glioblastomas using MTT colorimetric assay. In kind it is functional, cell-based, U-373MG ATCC. The settings on record: Homo sapiens. The procedure, abridged:
as §1

A further data set deals with T47D. The data set can be described thus: Cytotoxicity against Breast cancer cell line T-47D using MTT colorimetric assay. In kind it is functional, cell-based. The settings on record: Homo sapiens. The procedure, abridged:
as §1

The next data set has as its system A-427. Put plainly: Cytotoxicity against A-427 nonsmall lung cell line using MTT colorimetric assay. In kind it is functional, cell-based. The settings on record: Homo sapiens. The procedure, abridged: as §1
Another data set has as its system A549. The data set can be described thus: Cytotoxicity against A549 nonsmall lung cell line using MTT colorimetric assay. It is filed as functional, cell-based. The settings on record: Homo sapiens. The procedure, abridged:
as §1

In a further data set the test system is A 172. Put plainly: Cytotoxicity against A-172 glioblastomas using MTT colorimetric assay. In kind it is functional, cell-based. The conditions noted are these: Homo sapiens. The procedure, abridged:
as §1

A further data set deals with HCT-15. The data set can be described thus: Cytotoxicity against HCT-15 colon cell line using MTT colorimetric assay. It is filed as functional, cell-based. The settings on record: Homo sapiens. The procedure, abridged:
as §1

Another data set has as its system LoVo. The data set can be described thus: Cytotoxicity measured on LoVo colon cell line using MTT colorimetric assay. It is filed as functional, cell-based. The settings on record: Homo sapiens. The procedure, abridged: as §1

Regarding `COc1ccc(-c2cc3c(OC)cc(OC)c4c3n(c2=O)CCC4=O)cc1`, the IC50 in the data set with J82, in the data set on MCF7, in the data set on T-24, in the data set on PC-3, in the data set on U-87 MG and in the data set with U373 MG was greater than 10 µM throughout. The IC50 with T47D, in the data set with A-427, in the data set with A549, in the data set with A 172, with HCT-15 and with LoVo was greater than 10 µM each time. For the same compound, the MTD in data set [1] turned out to be 160 mg/kg.
For the compound `COc1ccc(-c2cc3cccc(OC)c3nc2O)cc1`, the IC50 in the data set with J82, in the data set on MCF7, in the data set with T-24, with PC-3, in the data set on U-87 MG and in the data set on U373 MG was greater than 10 µM each time. The IC50 with T47D, with A-427, with A549, in the data set with A 172, in the data set on HCT-15 and with LoVo was greater than 10 µM throughout. In addition, the MTD in [1] stood at 160 mg/kg.
As to `COc1ccc(-c2cc3c(OC)cc(OC)cc3n(C)c2=S)cc1`, the IC50 with J82, with MCF7, in the data set with T-24, in the data set with PC-3, in the data set on U-87 MG and in the data set on U373 MG was greater than 10 µM in each case. For the same compound, the IC50 with T47D, in the data set on A-427, with A549, in the data set on A 172, in the data set on HCT-15 and in the data set on LoVo was greater than 10 µM each time. In data set [1], this compound yielded an MTD of 160 mg/kg.
`CCOC(=O)Cn1c(=O)c(-c2ccc(OC)cc2)cc2c(OC)cc(OC)cc21`: the IC50 in the data set on J82, in the data set on MCF7, with T-24, in the data set with PC-3, with U-87 MG and in the data set on U373 MG was greater than 10 µM each time. Further, the IC50 in the data set on T47D, in the data set on A-427, with A549, in the data set on A 172, in the data set on HCT-15 and with LoVo was greater than 10 µM throughout. Further, the MTD in data set [1] is 160 mg/kg.
For `COc1cc(OC)c2cc(-c3ccc(O)cc3)c(=O)n(C)c2c1`, the IC50 in the data set on J82, in the data set with MCF7, with T-24, in the data set on PC-3, in the data set on U-87 MG and in the data set on U373 MG was greater than 10 µM in each case. Moreover, the IC50 with T47D, in the data set on A-427, with A549, with A 172, in the data set with HCT-15 and in the data set with LoVo was greater than 10 µM throughout. For the same compound, the MTD in data set [1] turned out to be 160 mg/kg.
On to `COc1cc(OC)c2cc(-c3ccccc3)c(O)nc2c1`, for which the IC50 in the data set on J82, with MCF7, in the data set on T-24, in the data set with PC-3, with U-87 MG and with U373 MG was greater than 10 µM in each case. The IC50 in the data set with T47D, in the data set with A-427, with A549, in the data set on A 172, in the data set with HCT-15 and in the data set on LoVo was greater than 10 µM throughout. Besides, in data set [1], the MTD came out at 160 mg/kg.
As for `COc1ccc(-c2cc3c(OC)cc(OC)cc3n(C)c2=O)cc1`, the IC50 with J82, with MCF7, in the data set with T-24, with PC-3, with U-87 MG and with U373 MG was greater than 10 µM in each case. For the same compound, the IC50 in the data set on T47D, with A-427, with A549, with HCT-15 and in the data set on LoVo was greater than 10 µM in each case. For the same compound, the maximum tolerated dose (MTD) in data set [1] is 160 mg/kg.
For the compound `COc1ccc(-c2cc3c(OC)cc(OC)cc3n(C)/c2=N\Nc2ccccc2)cc1`, the IC50 in the data set on J82, in the data set with MCF7, with T-24, with PC-3, in the data set on U-87 MG and in the data set on U373 MG was greater than 10 µM each time. Further, the IC50 in the data set with T47D, in the data set on A-427, in the data set on A549, in the data set with A 172, with HCT-15 and in the data set with LoVo was greater than 10 µM each time. This compound showed an MTD in data set [1] of 160 mg/kg.
Regarding `COc1cc(OC)c2cc(-c3ccc(OCc4ccccc4)cc3)c(O)nc2c1`, the IC50 in the data set on J82, with MCF7, with T-24, with PC-3, with U-87 MG and with U373 MG was greater than 10 µM throughout. Besides, the IC50 in the data set on T47D, with A-427, in the data set on A549, with A 172, in the data set on HCT-15 and in the data set on LoVo was greater than 10 µM in each case. The MTD in data set [1] was found to be 160 mg/kg.
In the case of `CCN(CC)C(=O)CCn1c(=O)c(-c2ccc(OC)cc2)cc2c(OC)cc(OC)cc21`, the IC50 in the data set on J82, in the data set on MCF7, in the data set on T-24, in the data set with PC-3, in the data set with U-87 MG and in the data set with U373 MG was greater than 10 µM in each case. Further, the IC50 in the data set on T47D, with A-427, in the data set with A549, in the data set on A 172, with HCT-15 and with LoVo was greater than 10 µM each time. In data set [1], the MTD was 160 mg/kg.
Turning to `COc1ccc(-c2cc3c(OC)cc(OC)cc3n(C)/c2=N\Nc2ccccn2)cc1`, the IC50 with J82, in the data set on MCF7, with T-24, with PC-3, with U-87 MG and in the data set with U373 MG was greater than 10 µM in each case. The IC50 with T47D, in the data set on A-427, in the data set with A549, with A 172, with HCT-15 and in the data set with LoVo was greater than 10 µM each time. In data set [1], this compound came in with an MTD of 160 mg/kg.
Regarding `COc1ccc(-c2cc3c(OC)cc(OC)cc3n(CC#N)c2=O)cc1`, the IC50 in the data set on J82, in the data set with MCF7, with T-24, in the data set on PC-3, with U-87 MG and in the data set with U373 MG was greater than 10 µM throughout. The IC50 in the data set with T47D, in the data set on A-427, in the data set with A549, with A 172, with HCT-15 and in the data set with LoVo was greater than 10 µM throughout. Moreover, the MTD in data set [1] amounted to 160 mg/kg.
Turning to `COc1ccc(-c2cc3c(OC)cc(OC)cc3n(CC(=O)O)c2=O)cc1`, the IC50 in the data set on J82, in the data set on MCF7, in the data set with T-24, in the data set with PC-3, in the data set on U-87 MG and in the data set on U373 MG was greater than 10 µM throughout. Besides, the IC50 in the data set with T47D, in the data set on A-427, in the data set on A549, with A 172, in the data set with HCT-15 and with LoVo was greater than 10 µM each time. This compound returned an MTD in data set [1] of 160 mg/kg.
For the compound `COc1ccc(-c2cc3c(OC)cc(OC)cc3n(CCC#N)c2=O)cc1`, the IC50 with J82, in the data set with MCF7, in the data set on T-24, in the data set with PC-3, with U-87 MG and in the data set with U373 MG was greater than 10 µM throughout. For the same compound, the IC50 with T47D, in the data set with A-427, with A549, with A 172, with HCT-15 and with LoVo was greater than 10 µM in each case. The same compound displayed an MTD in [1] of 160 mg/kg.
`CC(=O)Oc1ccc(-c2cc3c(OC(C)=O)cc(OC(C)=O)cc3n(C)c2=O)cc1`: the IC50 with J82, in the data set with MCF7, with T-24, with PC-3, with U-87 MG and in the data set with U373 MG was greater than 10 µM each time. The IC50 with T47D, in the data set on A-427, with A549, with A 172, in the data set with HCT-15 and in the data set with LoVo was greater than 10 µM each time. This compound also came in with an MTD in [1] of 160 mg/kg.
As to `COc1ccc(-c2cc3c(OC)cc(OC)cc3n(CCN(C)C)c2=O)cc1`, the IC50 in the data set on J82, with MCF7, in the data set with T-24, in the data set with PC-3, in the data set on U-87 MG and in the data set with U373 MG was greater than 10 µM in each case. Also, the IC50 in the data set on T47D, in the data set on A-427, in the data set with A549, in the data set on A 172, in the data set with HCT-15 and with LoVo was greater than 10 µM in each case. Further, in data set [1], the MTD came out at 160 mg/kg.
Turning to `Oc1ccc(-c2cc3c(O)cc(O)cc3nc2O)cc1`, the IC50 in the data set on J82, in the data set on MCF7, with T-24, with PC-3, with U-87 MG and with U373 MG was greater than 10 µM each time. In addition, the IC50 in the data set with T47D, in the data set with A-427, in the data set on A549, with A 172, in the data set with HCT-15 and in the data set with LoVo was greater than 10 µM throughout. In data set [1], this compound showed an MTD of 160 mg/kg.
For the compound `COc1ccc(-c2cc3c(OC)cc(OC)cc3nc2O)cc1`, the MTD in [1] came out at 160 mg/kg.
